In ChEMBL document CHEMBL3244123, “Isoquinolines. 5. Synthesis and antiarrhythmic activity of benzylisoquinoline derivatives” (J Med Chem, 1977) one finds Activity and ED50 data, which are given here for 14 compounds.

In data set [1] the test system is Mus musculus. In words: Toxicity in Swiss albino mouse assessed as ataxia at 200 mg/kg, sc measured up to 20 mins. Format: organism-based. Also on record: dose 200 mg/kg, route subcutaneous. The conditions noted are these: in vivo. The procedure, abridged:
(§1)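 Female Swiss albino mice, ten per dose, were given drug in 0.9% saline sc and watched for 20 min before chloroform challenge. Ataxia, convulsions, loss of righting reflex and death were each reported as number of animals affected of ten.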

Data set [2] relates to Mus musculus. Description: Toxicity in Swiss albino mouse assessed as convulsions at 200 mg/kg, sc measured up to 20 mins. Format: organism-based. Also on record: dose 200 mg/kg, route subcutaneous. The conditions noted are these: in vivo. An outline of the steps: as §1
The subject of data set [3] is Mus musculus. Description: Toxicity in Swiss albino mouse assessed as loss of righting reflex at 200 mg/kg, sc measured up to 20 mins. To be noted: in vivo. Also on record: dose 200 mg/kg, route subcutaneous. Format: organism-based. An outline of the steps: as §1
Data set [4] has as its system Mus musculus. In words: Toxicity in Swiss albino mouse assessed as mortality at 200 mg/kg, sc measured up to 20 mins. Format: organism-based. The conditions noted are these: in vivo. Also on record: dose 200 mg/kg, route subcutaneous. The procedure, abridged: as §1
For data set [5], the system named is Mus musculus. In words: Antiarrhythmic activity in Swiss albino mouse assessed as protection against chloroform-induced ventricular fibrillation at 100 mg/kg, sc administered 20 mins prior to challenge. The class given is functional, organism-based. Also on record: dose 100 mg/kg. To be noted: Heart. The procedure, abridged:
(§2)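 Female Swiss albino mice, groups of ten, received drug in 0.9% saline sc at 100 mg/kg; dose raised to 200 mg/kg when neither protection nor toxicity appeared. After 20 min, mice were exposed to chloroform vapour. Absence of ventricular fibrillation counted as protection, reported as number protected of ten.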

Data set [6] concerns Mus musculus. Description: Toxicity in Swiss albino mouse assessed as ataxia at 100 mg/kg, sc measured up to 20 mins. The class given is organism-based. Also on record: dose 100 mg/kg, route subcutaneous. The conditions noted are these: in vivo. An outline of the steps:
as §1

Data set [7] relates to Mus musculus. In words: Toxicity in Swiss albino mouse assessed as convulsions at 100 mg/kg, sc measured up to 20 mins. The class given is organism-based. Also on record: dose 100 mg/kg, route subcutaneous. To be noted: in vivo. An outline of the steps:
as §1

Data set [8] deals with Mus musculus. Description: Toxicity in Swiss albino mouse assessed as loss of righting reflex at 100 mg/kg, sc measured up to 20 mins. The class given is organism-based. Also on record: dose 100 mg/kg, route subcutaneous. The conditions noted are these: in vivo. The procedure, abridged: as §1
Data set [9] relates to Mus musculus. In words: Toxicity in Swiss albino mouse assessed as mortality at 100 mg/kg, sc measured up to 20 mins. The class given is organism-based. Also on record: dose 100 mg/kg, route subcutaneous. The conditions noted are these: in vivo. The procedure, abridged: as §1
Data set [10] has as its system Mus musculus. In words: Antiarrhythmic activity in Swiss albino mouse assessed as protection against chloroform-induced ventricular fibrillation at 47 mg/kg, sc administered 20 mins prior to challenge. The class given is functional, organism-based. Also on record: dose 47 mg/kg. To be noted: Heart. An outline of the steps:
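Female Swiss albino mice, ten per dose, received drug in 0.9% saline sc at one of three log-spaced doses. After 20 min, mice were exposed to chloroform vapour. Mice without ventricular fibrillation were scored protected, reported as number protected of ten.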

In data set [11] the test system is Mus musculus. In words: Toxicity in Swiss albino mouse assessed as ataxia at 47 mg/kg, sc measured up to 20 mins. Format: organism-based. Also on record: dose 47 mg/kg, route subcutaneous. To be noted: in vivo. An outline of the steps: as §1
Data set [12] deals with Mus musculus. Description: Toxicity in Swiss albino mouse assessed as loss of righting reflex at 47 mg/kg, sc measured up to 20 mins. Format: organism-based. Also on record: dose 47 mg/kg, route subcutaneous. The conditions noted are these: in vivo. The procedure, abridged: as §1
Data set [13] has as its system Canis familiaris. In words: Antiarrhythmic activity in beagle dog myocardial infarction model assessed as ventricular ectopic beats at 0.5 mg/kg/min, iv administered as infusion (reference value: 84 to 98 %). Format: functional, Canis lupus familiaris, Heart. The procedure, abridged: (§3)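 Drug infused iv via a fore limb vein at 0.5 mg/kg/min (as base, in 0.9% saline, pH 6–7) until clearing (ventricular ectopic activity ≤5% for a consecutive 5 min); EKG and vital signs monitored during and after infusion.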

Data set [14] has as its system Canis familiaris. Description: Antiarrhythmic activity in beagle dog myocardial infarction model assessed as ventricular rate at 0.5 mg/kg/min, iv administered as infusion (reference value: 126 to 221 bpm). Format: functional, Canis lupus familiaris, Heart. The procedure, abridged:
as §3

Data set [15] has as its system Canis familiaris. In words: Antiarrhythmic activity in beagle dog myocardial infarction model assessed as concentration required for reduction in ventricular ectopic activity to 5% or less for a consecutive 5 min compound administered iv as infusion. Format: functional, Canis lupus familiaris, Heart. The procedure, abridged:
as §3

In data set [16] the test system is Canis familiaris. In words: Toxicity in beagle dog myocardial infarction model assessed as head tremors compound administered iv as infusion. Format: organism-based, Canis lupus familiaris. The conditions noted are these: in vivo. An outline of the steps:
as §3

Data set [17] deals with Canis familiaris. In words: Toxicity in beagle dog myocardial infarction model assessed as convulsions compound administered iv as infusion. The class given is organism-based, Canis lupus familiaris. To be noted: in vivo. An outline of the steps:
as §3

The test system of data set [18] is Canis familiaris. Description: Antiarrhythmic activity in beagle dog myocardial infarction model assessed as mean arterial blood pressure at 0.5 mg/kg/min, iv administered as infusion (reference value: 80 to 115 mmHg).
In data set [19] the test system is Mus musculus. Description: Antiarrhythmic activity in Swiss albino mouse assessed as protection against chloroform-induced ventricular fibrillation at 200 mg/kg, sc administered 20 mins prior to challenge. Format: functional, organism-based. Also on record: dose 200 mg/kg. To be noted: Heart. An outline of the steps: as §2
Data set [20] deals with Mus musculus. In words: Antiarrhythmic activity in sc dosed Swiss albino mouse assessed as protection against chloroform-induced ventricular fibrillation compound administered 20 mins prior to challenge. The conditions noted are these: Heart. The class given is functional. An outline of the steps: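 Female Swiss albino mice, ten per dose, given drug sc in 0.9% saline; screen at 100 mg/kg (raised to 200 mg/kg if neither protection nor toxicity), observed 20 min for toxicity, then exposed to chloroform vapour; absence of ventricular fibrillation counted as protection. Full tests used three log-spaced doses; ED50 with 95% Fieller limits by Berkson minimum logit χ² analysis.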

Data set [21] relates to Mus musculus. Description: Toxicity in Swiss albino mouse assessed as ataxia at 138 mg/kg, sc measured up to 20 mins. The class given is organism-based. Also on record: dose 138 mg/kg, route subcutaneous. The conditions noted are these: in vivo. An outline of the steps:
as §1

Data set [22] deals with Mus musculus. Description: Toxicity in Swiss albino mouse assessed as convulsions at 138 mg/kg, sc measured up to 20 mins. Also on record: dose 138 mg/kg, route subcutaneous. The class given is organism-based. To be noted: in vivo. An outline of the steps:
as §1

Data set [23] has as its system Mus musculus. Description: Toxicity in Swiss albino mouse assessed as loss of righting reflex at 138 mg/kg, sc measured up to 20 mins. Format: organism-based. Also on record: dose 138 mg/kg, route subcutaneous. To be noted: in vivo. An outline of the steps: as §1
The test system of data set [24] is Mus musculus. Description: Toxicity in Swiss albino mouse assessed as mortality at 138 mg/kg, sc measured up to 20 mins. Format: organism-based. Also on record: dose 138 mg/kg, route subcutaneous. The conditions noted are these: in vivo. The procedure, abridged: as §1

Active and inactive are the calls of the source. The rule behind the calls is not given here.

On to `CCN(CC)CC(=O)Nc1cc(OC)ccc1C.Cl`, for which the Activity result with Mus musculus [1], in the data set on Mus musculus [2], in the data set with Mus musculus [3] and in the data set on Mus musculus [4] was “Non-toxic” each time.
As to `CCN(CC)CC(=O)Nc1c(C)cccc1C` [LIDOCAINE], the result in the data set on Mus musculus [5] was Active. Also, the Activity result is reported as “Toxic” in the data set with Mus musculus [6], “Toxic” in the data set with Mus musculus [7], “Toxic” in the data set on Mus musculus [8] and “Non-toxic” with Mus musculus [9].
Regarding `COc1ccc(CC2c3cc(OC)c(OC)cc3CCN2C)cc1OC` (racemic) [LAUDANOSINE], the result with Mus musculus [5] and in the data set with Mus musculus [10] was inactive. The Activity entry in the data set with Mus musculus [6] is listed as “Toxic”; in the data set with Mus musculus [7] it was “Toxic”; in the data set on Mus musculus [8] it was “Non-toxic”; with Mus musculus [9], “Toxic”; with Mus musculus [11] it was “Non-toxic”; in the data set on Mus musculus [12], “Non-toxic”.
As to `CCN(CC)CC(=O)Nc1cc(OC)c(OC)cc1Cc1nccc2ccccc12`, the Activity entry with Mus musculus [7], with Mus musculus [8] and in the data set on Mus musculus [9] was “Non-toxic” throughout.
Consider `COc1ccc(Cc2nccc3cc(OC)c(OC)cc23)cc1OC` [PAPAVERINE], for which the Activity result in the data set on Mus musculus [7], in the data set on Mus musculus [8] and in the data set on Mus musculus [9] was “Non-toxic” in each case.
Turning to `CCN(CC)CC(=O)Nc1c(Cc2nccc3ccccc23)ccc(OC)c1OC`, the Activity result in the data set on Mus musculus [6] is recorded as “Non-toxic”; in the data set on Mus musculus [7], “Non-toxic”; with Mus musculus [8], “Non-toxic”; with Mus musculus [9] it was “Non-toxic”; in the data set on Canis familiaris [13], 0%; with Canis familiaris [14], 135%. In addition, the Activity in the data set with Canis familiaris [15] came out at 46.5 mg/kg; in the data set with Canis familiaris [16] it was 6.25 mg/kg; in the data set on Canis familiaris [17], 15.75 mg/kg; in the data set on Canis familiaris [18], 90%.
Regarding `COc1ccc(Cc2nccc3ccccc23)c(NC(=O)CN)c1OC`, the Activity entry in the data set on Mus musculus [6], in the data set on Mus musculus [7], in the data set on Mus musculus [8] and with Mus musculus [9] was “Non-toxic” throughout.
Take `CCN(CC)CC(=O)Nc1cc(OC)c(OC)cc1C.Cl`: the outcome in the data set with Mus musculus [5] was inactive. Further, the Activity result in the data set on Mus musculus [6], in the data set on Mus musculus [7], in the data set on Mus musculus [8], in the data set on Mus musculus [9], in the data set on Mus musculus [1] and in the data set with Mus musculus [2] was “Non-toxic” throughout. In addition, the Activity result in the data set with Mus musculus [3] and with Mus musculus [4] was “Non-toxic” each time.
On to `CCNCC(=O)Nc1cc(OC)c(OC)cc1Cc1nccc2cc(OC)c(OC)cc12`, for which the Activity result in the data set with Mus musculus [7], with Mus musculus [8] and with Mus musculus [9] was “Non-toxic” throughout.
Regarding `CCN(CC)CC(=O)Nc1cc(OC)c(OC)cc1Cc1nccc2cc(OC)c(OC)cc12`, the Activity result with Mus musculus [6], with Mus musculus [7], in the data set on Mus musculus [8] and with Mus musculus [9] was “Non-toxic” throughout.
In the case of `CCNCC(=O)Nc1c(Cc2nccc3ccccc23)ccc(OC)c1OC`, the Activity entry with Mus musculus [6] was “Non-toxic”; in the data set on Mus musculus [7], “Non-toxic”; in the data set with Mus musculus [8] it was “Non-toxic”; with Mus musculus [9], “Non-toxic”; in the data set with Canis familiaris [13], 0%; in the data set on Canis familiaris [15], 10 mg/kg. Further, the Activity with Canis familiaris [18] is on record as 85%.
With `CCN(CC)CC(=O)Nc1cc(OC)ccc1Cc1nccc2ccccc12`, the outcome with Mus musculus [5] and in the data set on Mus musculus [19] was inactive. The Activity entry with Mus musculus [6], in the data set on Mus musculus [7], in the data set on Mus musculus [8], in the data set on Mus musculus [9], in the data set with Mus musculus [1] and in the data set with Mus musculus [2] was “Non-toxic” each time. The Activity result in the data set on Mus musculus [3] and in the data set with Mus musculus [4] was “Non-toxic” throughout.
On to `CCN(CC)CC(=O)Nc1c(CC2c3ccccc3CCN2C)ccc(OC)c1OC.Cl` (centres undefined), for which, in the data set with Mus musculus [20], the ED50 (in general, the dose that gives a 50% effect, or the effect in half of the subjects) came out at 147 mg/kg. For the same compound, the Activity entry with Mus musculus [21], in the data set with Mus musculus [22], in the data set with Mus musculus [23] and with Mus musculus [24] was “Non-toxic” in each case.
Consider `COc1ccc(Cc2nccc3ccccc23)c(NC(=O)C(C)N)c1OC` (centres undefined), for which the Activity result in the data set with Mus musculus [6], with Mus musculus [7], in the data set on Mus musculus [8] and with Mus musculus [9] was “Non-toxic” each time.
